Screening data (PubChem)
In the library only some 2.9% were active in any assay of this set; here they are far more common.
RanGTP-Imp inh: disruptors of Ran-importin-beta complex formation – biochemical, FRET, CFP-Ran, YFP-importin-beta, homogeneous, primary screen | cell-free CFP-Ran/YFP-importin-beta FRET ratio | inhibition, % (concentration not given with the values) | 300,000 tested, 1.1% active | AID 2216;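 active = more than half of the replicate wells show a fall in the fluorescence ratio signal beyond about 16%, limit read from the data, passing the limit was not always enough; inconclusive = exactly half of the replicate wells pass the set limit; inactive = fewer than half of replicates pass the limit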;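 also: 0% = DMSO wells and 100% = Ran loaded with GDP instead of GTP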
Hck-Nef inh: human Hck-Nef kinase inhibition; P08631; Recombinant Hck-YEEI plus Nef, Z-Lyte FRET kinase assay; inhibition, % at 20 µM; 220,000 tested, 0.68% active;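 active = Hck-Nef kinase inhibition above about 50%, limit read from the data; inactive = inhibition below that limit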;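 also: 0% = DMSO with Hck plus Nef and 100% = Hck alone without Nef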
PfM18AAP inh: blocks P. falciparum M18 aspartyl aminopeptidase | recombinant PfM18AAP, H-Glu-NHMec fluorogenic cleavage | inhibition, % at 7.35 µM | 290,000 tested, 1.2% active;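 active = inhibition above the campaign mean inhibition over all tested compounds plus 3 SD, cut at about 28% in these data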;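 also: 0% = plate median of test compound wells and 100% = 2 mM ZnCl2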
RBBP9 inh: human RBBP9 hydrolase inhibition. 220,000 tested, 0.2% active. O75884. inhibition, % at 7.94 µM. recombinant RBBP9, FP-Rh probe fluorescence polarization;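 active = inhibition above the campaign mean of all tested compounds plus 3 SD, cut at about 14% in these data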;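 also: plate controls were DMSO wells with RBBP9 for no effect and wells lacking RBBP9 protein for full effect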
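System: RBBP9 protein / Quantity: 2.5 µM RBBP9 dispensing solution, before mixing / Also added: Serine-hydrolase probe FP-Rh, 375 nM pre-mixing / Dosing: 7.94 µM single dose, 0.794% DMSO / Timing: enzyme-compound preincubation 30 min, then probe labeling 45 min, 25 °C / Signal: FP readout at 525/598 nm / Controls: DMSO-treated enzyme wells and wells lacking RBBP9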
Runt-CBFb FRET: inhibitors of human RUNX1 Runt domain binding to CBFb. AID 1496. 220,000 tested, 0.46% active. Cerulean-Runt/Venus-CBFb FRET ratio 530/480, 1 h. inhibition, % at 20 µM. Q01196+Q13951;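 active = inhibition over about 50% at 20 µM in the single-dose screen, limit read from the data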;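 also: 0% = DMSO wells and 100% = excess unlabeled CBFb competitor control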
Target sequence (Q01196 whole entry, looked up, the tested form may be a part): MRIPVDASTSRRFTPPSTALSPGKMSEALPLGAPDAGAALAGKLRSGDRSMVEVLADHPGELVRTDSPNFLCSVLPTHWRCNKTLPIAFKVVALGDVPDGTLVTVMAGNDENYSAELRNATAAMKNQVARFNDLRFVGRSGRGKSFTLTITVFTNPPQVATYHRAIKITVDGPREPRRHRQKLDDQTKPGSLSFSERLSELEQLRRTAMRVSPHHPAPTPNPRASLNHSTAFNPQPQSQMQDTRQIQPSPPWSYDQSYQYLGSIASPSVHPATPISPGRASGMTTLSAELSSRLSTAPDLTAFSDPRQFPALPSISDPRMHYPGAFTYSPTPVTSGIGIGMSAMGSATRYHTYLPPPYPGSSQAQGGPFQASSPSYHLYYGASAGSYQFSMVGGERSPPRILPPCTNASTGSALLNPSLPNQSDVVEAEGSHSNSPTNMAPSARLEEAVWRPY
Target sequence (Q13951 whole entry, looked up, the tested form may be a part): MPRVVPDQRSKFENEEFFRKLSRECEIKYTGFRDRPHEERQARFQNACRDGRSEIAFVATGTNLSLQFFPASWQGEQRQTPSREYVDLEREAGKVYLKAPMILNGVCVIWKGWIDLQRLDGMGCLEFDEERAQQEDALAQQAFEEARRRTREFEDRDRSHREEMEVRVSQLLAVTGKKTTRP
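Measured by: fluorescence energy transfer, 422 nm excitation, 530/480 nm emission; Assay system: Cerulean-Runt domain; Medium: Tris pH 7.5 buffer with BSA; Measure: loss of energy transfer signal; Controls: 5 µM unlabeled CBFb as full-inhibition high control; Incubation: protein complex preformed 1 h, compound exposure 1 h, room temperature, dark.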
Runt-SMMHC FRET: inhibitors of human RUNX1 Runt domain binding to CBFb-SMMHC; Q01196+Q13951; Cerulean-Runt/Venus-CBFb-SMMHC FRET ratio 530/480, 1 h; inhibition, % at 20 µM; 220,000 tested, 0.74% active;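 active = mean inhibition across duplicate retests at 20 µM reaching about 50%, limit read from the data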;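 also: 0% = DMSO wells and 100% = wells with excess untagged CBFb-SMMHC; inhibitors lower the FRET ratio by blocking Runt binding to CBFb-SMMHC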
An asterisk follows results filed as active; ? = inconclusive; · = not tested or not shown.

SMILES | RanGTP-Imp inh | Hck-Nef inh | PfM18AAP inh | RBBP9 inh | Runt-CBFb FRET | Runt-SMMHC FRET
O=C(NNc1ccccc1)Nc1ccccc1F | 1 | · | 30* | · | · | ·
CC(C)(C)NC(=O)NC(=O)CN1CCN(S(=O)(=O)c2ccc3c(c2)OCCO3)CC1 | 3 | 4 | 2 | -1 | -1 | 2
CC(C)c1c(C(=O)N/N=C/C=C/c2ccccc2)nnn1-c1nonc1N | -3 | · | -2 | · | · | ·
CC1(C)CC(=O)C2=C(C1)OC(N)=C(C#N)[C@@H]2c1ccccc1[N+](=O)[O-] | 49* | 0 | 29* | 4 | 94* | 50
CCCn1nc(NC(=O)c2cccs2)c2cc3cc(C)ccc3nc21 | 72* | 14 | 0 | -11 | 49 | 80*
CCn1nc(NS(=O)(=O)c2ccc([N+](=O)[O-])cc2)c2cc3cccc(C)c3nc21 | -1 | · | 5 | · | · | ·
Cc1cc(NCCCN2CCOCC2)n2c(nc3ccccc32)c1C#N | 30* | 75* | -3 | -2 | 19 | 37
COc1ccc(CN2CCNC(=O)C2CC(=O)NCC2CCOCC2)c(F)c1 (stereo unspecified) | -3 | · | -5 | · | · | ·
O=C(O)CCn1c(-c2ccccc2)cc2c1CCCC2=O | -2 | 1 | 29* | 8 | 7 | -9
O=[N+]([O-])c1cccc(CSC2=NCCN2S(=O)(=O)c2ccccc2)c1 | -2 | · | -8 | · | · | ·
CC(=O)Nc1cccc(N/C=C(\C=O)c2nc3ccccc3o2)c1 | 1 | 7 | 2 | -5 | 26 | 66*
Nc1c(C(=O)NC2CCCCC2)c2nc3ccccc3nc2n1/N=C/c1ccco1 | · | · | · | · | 17 | 52*
O=C(c1ccccc1)N1CCN(CC(O)COCC2CC=CCC2)CC1 (stereo unspecified) | 2 | -2 | -11 | -5 | -3 | 3
O=C(NCc1n[nH]c(=S)n1-c1ccc(Br)cc1)c1ccc(S(=O)(=O)N2CCOCC2)cc1 | · | 0 | 28* | -7 | 11 | 14
CC(C)CCNC(=O)CCc1nnc2n(CCCOC(C)C)c(=O)c3ccccc3n12 | -2 | · | 0 | · | · | ·
COc1ccc(S(=O)(=O)NCC(c2ccc(F)cc2)N2CCN(C)CC2)cc1 (stereo unspecified) | 1 | · | · | · | · | ·
COc1cc(C2NC(=O)NC(C)=C2C(=O)OCc2ccc(C)cc2)cc(OC)c1OC (stereo unspecified) | 29* | · | 3 | · | · | ·
COc1cc(C2NC(=O)NC(C)=C2C(C)=O)cc(OC)c1OC (stereo unspecified) | -1 | 16 | -4 | -6 | 4 | -1
CC1(C)Cc2c(sc(NC(=O)C3CC(Cl)=CCC3C(=O)O)c2C#N)CO1 (stereo unspecified) | 7 | 25 | 2 | 3 | 2 | -2
COC(=O)c1ccc(NC(=O)CCN2C(=O)C3C4CCC(C4)C3C2=O)cc1 (stereo unspecified) | 1 | · | -5 | · | · | ·
O=C(Nc1ccc(F)cc1)Nc1csc2ccccc12 | 4 | 8 | -5 | -1 | 2 | -1
O=c1oc2cc(O)ccc2c2oc3cc(O)ccc3c12 | ? | 18 | -4 | -3 | 23 | 56*
Nc1cccc2c1C(=O)N(C(=O)c1cccc(S(=O)(=O)N3CCCC3)c1)C2=O | 9 | -23 | -1 | -8 | -30 | 62*
O=C(NNc1cc(N2CCOCC2)nc(N2CCOCC2)n1)c1ccc(Cl)c(Cl)c1 | 134* | 1 | 8 | -2 | 1 | 3
COc1cc(/C=C2\SC(c3ccc(C)cc3)=NC2=O)cc(OC)c1OC | -1 | 1 | 9 | -2 | -7 | -102
SMILES | RanGTP-Imp inh | Hck-Nef inh | PfM18AAP inh | RBBP9 inh | Runt-CBFb FRET | Runt-SMMHC FRET
CC1(C)CC(NC(=O)Cc2ccccc2)CC(C)(C)N1 | 2 | · | 1 | · | · | ·
CCn1c(CCCc2ccc(OC)c(C)c2)n[nH]c1=S | -2 | -14 | 29* | 4 | 15 | 10
CC1=NN(C(N)=S)C(=O)C1N=Nc1ccc(O)cc1 (stereo unspecified) | 0 | 15 | 29* | 0 | 3 | -5
Oc1c(C=NCc2ccccc2)sc2ccccc12 | ? | 26 | -6 | -10 | 20 | 64*
N#C/C(=C\c1c(N2CCCCC2)nc2ccccn2c1=O)C(=O)NCc1ccco1 | 1 | 5 | -12 | -4 | 65* | 81
CC(NC(=O)OC(C)(C)C)C(=O)Oc1cc2oc(=O)cc(-c3ccccc3)c2cc1Cl (stereo unspecified) | 1 | 4 | 3 | -10 | 19 | 79*
CC1CCC(C(=O)NC(C(=O)NCCc2ccc(S(N)(=O)=O)cc2)C(C)C)CC1 (stereo unspecified) | -1 | · | -1 | · | · | ·
Cc1ccc(C(=O)CSc2ncn[nH]2)cc1 | -3 | 9 | 22 | -1 | 6 | -4
CCNC(=O)c1c(O)c2ccccc2[nH]c1=O | 96* | -4 | -4 | 0 | 1 | -2
C/C(=N\Nc1cc(C)nc(-c2ccccc2O)n1)c1ccccc1 | 0 | 19 | 11 | -8 | 2 | -1
Cc1cccn2c(=O)c3cc(C(=O)N4CCN(C(=O)c5ccco5)CC4)n(C)c3nc12 | -2 | 41 | 7 | -2 | 4 | 19
CCCCC1=CC2=CC(=O)C(C)(OC(=O)c3cnc4ccccc4n3)C(=O)C2=CO1 (stereo unspecified) | -42 | 65* | · | · | -26 | -47
O=c1c2c([N+](=O)[O-])cc([N+](=O)[O-])cc2sn1-c1ccc(Br)cc1 | · | -9 | 25 | 17* | -33 | 52
COc1cc(C2CC(=O)N(c3ccc(C)cc3)C(=O)C2)cc(OC)c1OC | 3 | 5 | -15 | -3 | 3 | -2
O=C(Nc1ccc(Cl)cn1)c1cc2c(s1)-c1ccccc1OC2 | 58* | 47 | -17 | -7 | 32 | 38
Cc1ccc(S(=O)(=O)N2CCC(C(=O)NCCc3ccccn3)CC2)cc1 | 1 | 17 | -18 | -3 | 2 | -3
Cc1onc(NC(=O)CSCC(=O)O)c1Br | 1 | 15 | 2 | -5 | 1 | 2
